These results are taken from ChEMBL document CHEMBL1122336, “Aromatic amidines: comparison of their ability to block respiratory syncytial virus induced cell fusion and to inhibit plasmin, urokinase, thrombin, and trypsin” (J Med Chem, 1983).

The target in assay [1] is T1, Urokinase-type plasminogen activator (Homo sapiens, UniProt P00749). Description: Inhibition constant against Urokinase.
In assay [2] the target is Plasminogen (Homo sapiens, UniProt P00747). Kind of assay: Inhibition constant against human plasminogen. The method in brief: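 Amidase assay with plasmin on N-benzoyl-DL-arginine p-nitroanilide (BAPNA), run at pH 7.6 and 37 °C. Ki was derived from a Dixon plot of reciprocal initial velocities against inhibitor concentrations at two substrate levels.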
Plasminogen, sequence (P00747 97-580 limits assumed): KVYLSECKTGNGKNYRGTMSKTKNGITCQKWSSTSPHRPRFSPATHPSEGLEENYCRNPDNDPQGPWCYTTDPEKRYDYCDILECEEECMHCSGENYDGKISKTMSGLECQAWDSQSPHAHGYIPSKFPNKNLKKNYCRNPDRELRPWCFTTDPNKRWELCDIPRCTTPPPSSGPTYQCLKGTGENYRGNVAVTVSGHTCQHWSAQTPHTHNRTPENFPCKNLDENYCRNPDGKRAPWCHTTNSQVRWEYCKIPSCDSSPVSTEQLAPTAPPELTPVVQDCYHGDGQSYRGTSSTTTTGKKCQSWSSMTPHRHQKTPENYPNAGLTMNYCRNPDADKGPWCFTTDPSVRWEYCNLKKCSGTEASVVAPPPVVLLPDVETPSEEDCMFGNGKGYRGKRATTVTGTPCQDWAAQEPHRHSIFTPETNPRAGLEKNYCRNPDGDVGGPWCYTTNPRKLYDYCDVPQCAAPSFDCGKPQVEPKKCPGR
Plasminogen, sequence (P00747 581-810 limits assumed): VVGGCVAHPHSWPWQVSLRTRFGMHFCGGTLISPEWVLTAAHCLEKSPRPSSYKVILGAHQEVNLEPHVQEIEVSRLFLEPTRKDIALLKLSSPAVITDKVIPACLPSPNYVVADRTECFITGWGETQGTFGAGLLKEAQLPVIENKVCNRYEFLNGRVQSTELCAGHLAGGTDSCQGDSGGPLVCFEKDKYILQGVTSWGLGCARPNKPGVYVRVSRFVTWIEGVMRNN
Assay [3] has as its system HEp-2. Kind of assay: Minimum concentration required for the complete blockage of virus induced cell […]; cytotoxic at 100 uM. It is filed as functional, cell-based. The conditions noted are these: Homo sapiens.
In assay [4] the target is Prothrombin (Bos taurus, UniProt P00735). Kind of assay: Inhibition constant against bovine thrombin.
The target of assay [5] is T2, Serine protease 1 (Bos taurus, UniProt P00760).
T2 sequence (P00760 whole entry): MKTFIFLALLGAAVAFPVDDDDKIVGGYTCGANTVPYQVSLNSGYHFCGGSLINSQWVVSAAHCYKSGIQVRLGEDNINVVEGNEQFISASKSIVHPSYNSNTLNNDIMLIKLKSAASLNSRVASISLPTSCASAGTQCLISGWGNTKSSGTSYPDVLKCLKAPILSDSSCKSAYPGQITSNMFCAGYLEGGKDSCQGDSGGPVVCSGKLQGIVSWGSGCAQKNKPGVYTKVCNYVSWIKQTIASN
Kind of assay: Inhibition constant against bovine trypsin.

For assay [6], the system named is HEp-2. Kind of assay: Minimum concentration required for the complete blockage of virus induced cell […]; NB means no blockage of cell fusion at the highest concentration where there is cytotoxicity at 10 uM. It counts as functional, cell-based. Conditions: Homo sapiens.
Assay [7] relates to HEp-2. Description: Minimum concentration required for the complete blockage of virus induced cell […]; NB means no blockage of cell fusion at the highest concentration where there is cytotoxicity at 100 uM. It counts as functional, cell-based. The conditions noted are these: Homo sapiens.
Assay [8] has as its system HEp-2. Description: Minimum concentration required for the complete blockage of virus induced cell division. It is filed as functional, cell-based. Conditions: Homo sapiens. The method in brief:
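HEp-2 cells (MEM + 10% FBS, passages 370–376, mycoplasma-free) seeded to ~10^6 cells/well at 72 h; RS virus A2 strain adsorbed at 0.1 MOI for 2 h at 36 °C. Wells rinsed, then given inhibitor at 100, 10, 1.0, 0.5 or 0.1 in MEM with 2% FBS and 1% Me2SO. Fusion blockage and toxicity scored at 72 h.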

Assay [9] deals with T1, Urokinase-type plasminogen activator. Kind of assay: Inhibition constant against Urokinase; nonlinear kinetics. The procedure, abridged:
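Amidase assay with urokinase on the substrate L-pyroglutamylglycyl-L-arginine p-nitroanilide (S-2444), run at pH 8.1 and 37 °C. Ki was read from a Dixon plot: the reciprocal of initial velocity was plotted against inhibitor concentration at two substrate concentrations.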

Turning to `N=C(N)c1ccc(OCCCCOc2ccc(-c3nc4ccc(C(=N)N)cc4[nH]3)cc2)cc1`, the Ki came to 4.47 µM in assay [1] and 8.18 µM in assay [2].
For `N=C(N)c1ccc(OCCOc2ccc(-c3nc4ccc(C(=N)N)cc4[nH]3)cc2)cc1` the same measures were 12 µM and 3.9 µM.
As for `N=C(N)c1ccc2c(ccn2CCCCn2ccc3cc(C(=N)N)ccc32)c1`, the Concentration in assay [3] turned out to be 10 µM. In addition, the Ki was determined as 9.96 µM in [1], 11.1 µM in [4], 3.2 µM in assay [5] and 2.93 µM in assay [2].
For the compound `N=C(N)c1ccc(OCCCCOc2ccc(-c3nc4cc(C(=N)N)ccc4[nH]3)cc2)cc1`, in assay [6], the Concentration entry is reported as “Cytotoxic”.
Compound `N=C(N)c1cccc(Cn2ccc3cc(C(=N)N)ccc32)c1` registered a Concentration in assay [3] of 10 µM. Moreover, the inhibition constant Ki in [4] was 22.4 µM; in assay [5] it was 8.29 µM; in assay [2] it was 65.6 µM.
For the compound `CCC(=O)c1cc2ccc(C(=N)N)cc2[nH]1`, in [7], the Concentration result is “Cytotoxic”. Besides, the inhibitory constant (Ki) in [1] worked out at 40.3 µM; in assay [4], 55 µM; in [5] it was 15.3 µM; in assay [2], 61.5 µM.
For `N=C(N)c1ccc2c(C(=O)C(F)(F)F)c[nH]c2c1` the same measures were “Cytotoxic”, greater than 100 µM, 1510 µM, greater than 1000 µM and greater than 1000 µM.
With `N=C(N)c1ccc(OCCCOc2ccc(-c3nc4ccc(C(=N)N)cc4[nH]3)cc2)cc1`, the results for the Ki in assay [1] and in assay [2] were 17.8 µM and 8.19 µM, respectively.
`N=C(N)c1ccc(Cn2ccc3ccccc32)cc1` displayed a Concentration in assay [3] of 1 µM. The Ki in assay [4] was 13.1 µM; in assay [2], 111 µM.
For `N=C(N)c1ccc(OCCCOc2ccc(-c3nc4cc(C(=N)N)ccc4[nH]3)cc2)cc1`, the Concentration in assay [3] stood at 10 µM.
Take `N=C(N)c1ccc(Cn2ccc3cc([N+](=O)[O-])ccc32)cc1`: the Concentration result in [7] was “Cytotoxic”. The Ki in assay [1] was greater than 200 µM; in assay [4] it was 164 µM; in [5] it was 3.44 µM; in assay [2], greater than 400 µM.
In assay [3], `N=C(N)c1ccc2c(ccn2Cc2cccc([N+](=O)[O-])c2)c1` gave a Concentration of 10 µM. The inhibition constant (Ki) in assay [4] was 6.39 µM; in assay [5], 7.77 µM; in assay [2], greater than 100 µM.
For `N=C(N)c1ccc(Cn2ccc3cc(C(=N)N)ccc32)cc1` the same measures were 10 µM, 24.8 µM, 3.18 µM and 60 µM.
In the same order, the values of `N=C(N)c1ccc(Cn2ccc3cc(C(=N)N)ccc32)c(Cl)c1` are 10 µM, 47.8 µM, 5.31 µM and greater than 700 µM.
In turn, `N=C(N)c1ccc2nc(Cc3nc4ccc(C(=N)N)cc4[nH]3)[nH]c2c1` showed a Concentration in assay [8] of 0.5 µM. Besides, the affinity in [2], expressed as Ki, was 2.65 µM.
Regarding `CCn1ccc2cc(C(=N)N)ccc21`, in assay [3], the Concentration amounted to 10 µM. Moreover, the Ki in assay [1] is 280 µM; in [4], 42.8 µM; in assay [5], 137 µM; in [2], greater than 400 µM.
Take `N=C(N)c1ccc2[nH]ccc2c1`: the Ki in assay [1] worked out at 131 µM; in assay [4], 7.68 µM; in assay [5], 29.1 µM; in assay [2] it was 112 µM.
In the same order, the values of `Cn1ccc2cc(C(=N)N)ccc21` are 196 µM, 35.2 µM, 85.3 µM and greater than 1000 µM.
Regarding `N=C(N)c1ccc2c(ccn2Cc2ccccc2)c1`, the Concentration entry in assay [7] is listed as “Cytotoxic”. The Ki in assay [1] came out at 191 µM; in assay [4], 20.1 µM; in assay [5], 15.4 µM; in [2], 844 µM.
Regarding `N=C(N)c1ccc2[nH]c(Oc3ccc(-c4nc5cc(C(=N)N)ccc5[nH]4)cc3)nc2c1`, in [7], the Concentration entry is “Cytotoxic”. The inhibition constant (Ki) entry in [9] is “nonlinear kinectics”; in assay [4] it was 3.94 µM; in assay [5], 4.67 µM; in assay [2], roughly 200 µM.
The compound `N=C(N)c1ccc2c(ccn2Cc2ccc([N+](=O)[O-])cc2N)c1` gave a Concentration in assay [3] of 10 µM. Besides, the Ki in assay [1] came out at 40 µM; in assay [4], 4.8 µM; in assay [5], 5.31 µM; in assay [2], 100 µM.
On to `N=C(N)c1ccc(OCCOc2ccc(-c3nc4cc(C(=N)N)ccc4[nH]3)cc2)cc1`, for which, in assay [3], the Concentration is 10 µM.
With `N=C(N)c1ccc2c(C=O)c[nH]c2c1`, the Ki is 10.6 µM in assay [1], greater than 1000 µM in assay [4], 25.5 µM in assay [5] and 43 µM in assay [2].
For the compound `N=C(N)c1ccc2c(ccn2Cc2cccc(N)c2)c1`, the Concentration result in [7] is recorded as “Cytotoxic”. In addition, the Ki turned out to be 15.4 µM in assay [4], 16.8 µM in [5] and 164 µM in assay [2].
For `CC(=O)c1c[nH]c2cc(C(=N)N)ccc12`, the Concentration entry in [7] was “Cytotoxic”. Besides, the Ki in assay [1] was greater than 100 µM; in assay [4], 1890 µM; in assay [5] it was greater than 1000 µM; in [2], greater than 1000 µM.
On to `N=C(N)c1ccc2c(C(=O)c3ccccc3)c[nH]c2c1`, for which the Concentration entry in assay [7] is listed as “Cytotoxic”. Moreover, the Ki is 267 µM in [1], 176 µM in assay [4], greater than 100 µM in assay [5] and greater than 200 µM in [2].
On to `N=C(N)c1ccc(OCCCCCOc2ccc(-c3nc4cc(C(=N)N)ccc4[nH]3)cc2)cc1`, for which the Concentration entry in assay [6] is on record as “Cytotoxic”. The Ki in assay [1] is 8 µM; in assay [2] it was 3.83 µM.

The term Ki denotes the equilibrium dissociation constant of an inhibitor or competing ligand from its target. Read a low Ki as a stronger hold on the target.
